Blank lines part the entries; values can stand above or below the molecule they belong to. The source made the active and inactive calls. The calls are words filed in the database; no cut-off is given here.
Key:
B16-F10 = test: Cytotoxicity against mouse B16F10 cells assessed as reduction in cell viability at 50 uM after 24 hrs by CCK-8 assay; type: cell-based; details: b16-f10, 24 h
Summary of the method: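 Viability: B16F10 cells (DMEM, 10% FBS, 37 °C, 5% CO2) plated at 5×10³ cells/well in 96-well plates, left 12 h, then given fresh medium with 50 μM compound for 24 h. After a cold PBS wash, CCK-8 added for 2 h at 37 °C and absorbance read at 450 nm. Proliferation expressed relative to untreated control; mean ± SD of three experiments.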

Tyrosinase = molecular target: T1, Tyrosinase (Agaricus bisporus, UniProt O42713); test: Activation of mushroom tyrosinase using L-tyrosine as substrate preincubated for 5 mins followed by substrate addition measured after 30 mins by ELISA
T1 sequence (O42713 whole entry): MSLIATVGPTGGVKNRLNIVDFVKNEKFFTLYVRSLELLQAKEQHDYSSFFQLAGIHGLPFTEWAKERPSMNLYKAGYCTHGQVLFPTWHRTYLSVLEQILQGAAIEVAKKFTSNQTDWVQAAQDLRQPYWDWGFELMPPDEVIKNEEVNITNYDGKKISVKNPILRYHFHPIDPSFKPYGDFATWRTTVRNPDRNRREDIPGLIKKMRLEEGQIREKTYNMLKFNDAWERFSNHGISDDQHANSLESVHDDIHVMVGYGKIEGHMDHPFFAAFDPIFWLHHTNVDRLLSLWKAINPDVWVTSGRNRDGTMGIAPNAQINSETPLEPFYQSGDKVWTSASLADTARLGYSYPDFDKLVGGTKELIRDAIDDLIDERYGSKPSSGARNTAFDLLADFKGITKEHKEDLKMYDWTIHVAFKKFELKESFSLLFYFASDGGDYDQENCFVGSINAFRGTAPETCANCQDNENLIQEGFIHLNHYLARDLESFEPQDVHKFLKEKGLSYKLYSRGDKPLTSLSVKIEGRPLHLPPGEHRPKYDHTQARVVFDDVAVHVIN
Summary of the method: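 Mushroom tyrosinase activation: test compounds (0.5–300 μM) in DMSO preincubated with enzyme 5 min at 25–30 °C, then L-tyrosine (2 mM, 0.1 mL) added and incubated a further 30 min; absorbance read at 490 nm. Rate of activation = [(C−D)−(A−B)]/(A−B)×100, A being the enzyme-only system. EC50 reported as mean ± SD of three independent experiments.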

[1] = molecular target: T2, Tyrosinase (Mus musculus) (UniProt P11344); test: Activation of tyrosinase in mouse B16F10 cells assessed as melanin production at 50 uM after 48 hrs by spectrophotometric analysis relative to control; type: cell-based
T2 sequence (whole entry): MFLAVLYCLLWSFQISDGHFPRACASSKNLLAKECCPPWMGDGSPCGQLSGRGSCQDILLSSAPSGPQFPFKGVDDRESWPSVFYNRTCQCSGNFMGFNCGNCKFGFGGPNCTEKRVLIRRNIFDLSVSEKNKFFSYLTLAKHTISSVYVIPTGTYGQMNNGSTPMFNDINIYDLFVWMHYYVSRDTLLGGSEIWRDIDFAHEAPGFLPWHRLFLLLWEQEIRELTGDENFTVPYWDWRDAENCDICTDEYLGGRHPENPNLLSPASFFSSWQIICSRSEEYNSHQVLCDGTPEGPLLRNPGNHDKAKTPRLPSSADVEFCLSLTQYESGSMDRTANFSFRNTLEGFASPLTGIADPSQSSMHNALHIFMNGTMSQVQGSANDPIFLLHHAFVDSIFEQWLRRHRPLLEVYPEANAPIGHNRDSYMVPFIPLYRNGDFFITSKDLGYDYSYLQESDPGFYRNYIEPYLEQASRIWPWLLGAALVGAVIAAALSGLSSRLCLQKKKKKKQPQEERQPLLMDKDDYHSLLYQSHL
Summary of the method: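 B16F10 cells grown in DMEM with 10% heat-inactivated FBS and penicillin/streptomycin at 37 °C, 5% CO2. Seeded at 5×10⁵ cells/well in 6-well plates for 24 h, then exposed to 50 μM compound for 48 h. After a cold PBS wash, cells were lysed in RIPA buffer 40 min on ice and dissolved in 1 M NaOH 2 h at 60 °C. Melanin was read at 405 nm and normalized; three separate experiments.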

[2] = molecular target: T2, Tyrosinase (Mus musculus); test: Potency index, ratio of compound activity to 8-MOP activity for tyrosinase activation in mouse B16F10 cells assessed as melanin production; type: cell-based

Compound: O=C(/C=C/c1ccccc1)c1ccc(OCc2cc(-c3cccs3)no2)cc1
- Activity (B16-F10): Non-Toxic
- EC50 (Tyrosinase): 56.2 µM

Compound: O=C(/C=C/c1ccccc1)c1ccc(OCc2cc(-c3ccc4c(c3)OCCO4)no2)cc1
- Activity [1]: 438%
- Ratio [2]: 4
- Activity (B16-F10): Non-Toxic
- EC50 (Tyrosinase): > 100 µM

Compound: O=C(/C=C/c1ccccc1)c1ccc(OCc2cc(-c3ccc(F)c(F)c3)no2)cc1
- Activity [1]: 463%
- Ratio [2]: 3
- Activity (B16-F10): Non-Toxic
- EC50 (Tyrosinase): 1.3 µM

Compound: COc1ccc(-c2cc(COc3ccc(C(=O)/C=C/c4ccccc4)cc3)on2)cc1
- Activity (B16-F10): Non-Toxic
- EC50 (Tyrosinase): 47.2 µM

Compound: O=C(/C=C/c1ccccc1)c1ccc(OCc2cc(-c3ccc(Cl)cc3)no2)cc1
- Activity (B16-F10): Non-Toxic
- EC50 (Tyrosinase): 8.1 µM

Compound: O=C(/C=C/c1ccccc1)c1ccc(CCc2cn(Cc3ccc(Cl)cc3)nn2)cc1
- EC50 (Tyrosinase): 23.9 µM

Compound: Cc1ccc(S(=O)(=O)Nc2ccc(C(=O)/C=C/c3ccc(Cl)cc3)cc2)cc1
- EC50 (Tyrosinase): 25.8 µM

Compound: O=C(/C=C/c1ccccc1)c1ccc(OCc2cc(-c3ccc(F)cc3)no2)cc1
- Activity (B16-F10): Non-Toxic
- EC50 (Tyrosinase): 6.4 µM

Compound: O=C(/C=C/c1ccccc1)c1ccc(OCc2cc(-c3ccc(Cl)c(F)c3)no2)cc1
- Activity [1]: Active
- Activity (B16-F10): Non-Toxic
- EC50 (Tyrosinase): 3 µM

Compound: O=C(/C=C/c1ccccc1)c1ccc(OCc2cc(-c3ccc(I)o3)no2)cc1
- Activity (B16-F10): Non-Toxic
- EC50 (Tyrosinase): 11.4 µM

Compound: O=C(/C=C/c1ccccc1)c1ccc(OCc2cc(-c3cc(Cl)cc(Cl)c3)no2)cc1
- Activity [1]: 57%
- Activity (B16-F10): Non-Toxic
- EC50 (Tyrosinase): 12.7 µM

Compound: O=C(/C=C/c1ccccc1)c1ccc(CCc2cn(Cc3cccc(Cl)c3)nn2)cc1
- EC50 (Tyrosinase): 11.9 µM

Compound: O=C(/C=C/c1ccccc1)c1ccc(CCc2cn(Cc3ccc(Cl)c(Cl)c3)nn2)cc1
- EC50 (Tyrosinase): 1.71 µM

Compound: O=C(/C=C/c1ccc(Cl)cc1)c1ccc2nc(NC(=O)c3ccccc3)sc2c1
- EC50 (Tyrosinase): 9.6 µM

Compound: Cc1ccc(/C=C/C(=O)c2ccc3nc(NC(=O)c4ccccc4)sc3c2)cc1
- EC50 (Tyrosinase): 17.1 µM

Compound: COc1c2occc2cc2ccc(=O)oc12 [METHOXSALEN]
- Activity [1]: 115%
- EC50 (Tyrosinase): 14.8 µM

Compound: O=C(/C=C/c1ccccc1)c1ccc(OCc2cc(-c3cccc(F)c3)no2)cc1
- Activity [1]: 330%
- Ratio [2]: 4
- Activity (B16-F10): Non-Toxic
- EC50 (Tyrosinase): 21.3 µM

Compound: Nc1nc2ccc(C(=O)/C=C/c3ccc(Cl)cc3)cc2s1
- EC50 (Tyrosinase): 30.6 µM

The next lines start with results.

- EC50 (Tyrosinase): 21.1 µM
Compound: O=C(/C=C/c1ccc(Cl)cc1)c1ccc(NC(=O)c2ccccc2)cc1

- EC50 (Tyrosinase): 78.1 µM
Compound: O=C(/C=C/c1ccccc1)c1ccc(OCc2cc(-c3ccccc3)no2)cc1
- Activity (B16-F10): Non-Toxic

- EC50 (Tyrosinase): 65.3 µM
Compound: COc1ccccc1-c1cc(COc2ccc(C(=O)/C=C/c3ccccc3)cc2)on1
- Activity (B16-F10): Non-Toxic

- Activity [1]: Active
- EC50 (Tyrosinase): 2.5 µM
Compound: O=C(/C=C/c1ccccc1)c1ccc(OCc2cc(-c3ccc(Cl)c(Cl)c3)no2)cc1
- Activity (B16-F10): Non-Toxic

- EC50 (Tyrosinase): 37.4 µM
Compound: COc1cccc(Cn2cc(CCc3ccc(C(=O)/C=C/c4ccccc4)cc3)nn2)c1

- EC50 (Tyrosinase): 28.9 µM
Compound: CN(C)c1ccc(-c2cc(COc3ccc(C(=O)/C=C/c4ccccc4)cc3)on2)cc1
- Activity (B16-F10): Non-Toxic

- Activity [1]: Active
- EC50 (Tyrosinase): 25.5 µM
Compound: O=C(/C=C/c1ccccc1)c1ccc(OCc2cc(-c3cccc(OC(F)(F)F)c3)no2)cc1
- Activity (B16-F10): Non-Toxic

- EC50 (Tyrosinase): 5.6 µM
Compound: O=C(/C=C/c1ccccc1)c1ccc(CCc2cn(Cc3cccc(F)c3)nn2)cc1

- EC50 (Tyrosinase): 23.8 µM
Compound: O=C(/C=C/c1ccccc1)c1ccc(OCc2cc(-c3cccc(Cl)c3)no2)cc1
- Activity (B16-F10): Non-Toxic

- EC50 (Tyrosinase): 35.6 µM
Compound: Cc1ccc(-c2cc(COc3ccc(C(=O)/C=C/c4ccccc4)cc3)on2)o1
- Activity (B16-F10): Non-Toxic

- EC50 (Tyrosinase): 14.6 µM
Compound: O=C(/C=C/c1ccccc1)c1ccc(CCc2cn(Cc3ccc(F)cc3)nn2)cc1

- EC50 (Tyrosinase): > 100 µM
Compound: O=C(/C=C/c1ccccc1)c1ccc(OCc2cc(-c3ccc([N+](=O)[O-])cc3)no2)cc1
- Activity (B16-F10): Non-Toxic

Reference: ChEMBL document CHEMBL4428110, “Synthesis and bioactivity of novel isoxazole chalcone derivatives on tyrosinase and melanin synthesis in murine B16 cells for the treatment of vitiligo” (Bioorg Med Chem, 2016)
